Assay [1] has as its system A549. The assay is described as follows: Downregulation of TNIK gene expression in human A549 cells at 26 nM after 12 hrs by microarray analysis relative to control. The assay is classed as functional. A digest of the protocol:
(§1)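 A549 cells (RPMI-1640, 10% heat-inactivated FBS, penicillin/streptomycin, 37 °C, 5% CO2) seeded at 4 × 10^5 per 60 mm dish. Exposed 12 h to conjugate at 21, 26, 34 or 100 nM in medium with 0.1% DMSO, against 0.1% DMSO control. Whole-genome (~25 000 genes) expression profiled by microarray.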

Assay [2] deals with A549. The assay is described as follows: Downregulation of ADH1A gene expression in human A549 cells at 26 nM after 12 hrs by microarray analysis relative to control. It is filed as functional. The method in brief: (§2)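 A549 cells, 4 × 10^5 per 60 mm dish, were exposed to conjugate for 12 h in medium with 0.1% DMSO; vehicle control was 0.1% DMSO. Whole human genome (~25 000 genes) expression was profiled by microarray and expression compared with the control.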

The subject of the next assay is DU-145. The experiment in a line: Antitumor activity against human DU145 cells xenografted in BALB/c-nu/nu mouse assessed as effect on tumor growth at 1.6 mg/kg, iv administered as liposomal conjugate for 14 days. The assay is classed as functional, organism-based. Also on record: dose 1.6 mg/kg. The method in brief:
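Male BALB/c-nu/nu mice (5 weeks, 15−22 g) with subcutaneous right-subaxillary A549 or DU145 xenografts (3 × 10^6 cells/mouse), grouped by tumor size. Liposomes were made from a lipid film hydrated in water and bath-sonicated 2 h, giving 330 μg/mL conjugate in 17 mM lipid. A single 125 μL intravenous dose (41 μg/mouse) was given on day 0. Tumor size and weight were read every other day for 14 days. n = 5 or 6.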
(Xenograft models place foreign cells or tissue in a host animal.)

The test system of assay [3] is A549. The assay is described as follows: Downregulation of RABGAP1L gene expression in human A549 cells at 26 nM after 12 hrs by microarray analysis relative to control. The assay is classed as functional. The method in brief:
as §1

The test system of assay [4] is A549. The experiment in a line: Upregulation of BTG2 gene expression in human A549 cells at 26 nM after 12 hrs by microarray analysis relative to control. The assay is classed as functional. The method in brief:
(§3)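 4 ×10^5 A549 cells seeded per 60 mm dish and treated 12 h with conjugate (21, 26, 34 or 100 nM) in medium; control medium contained 0.1% DMSO, with conjugates added as 0.1% DMSO solutions. Whole human genome (~25 000 genes) expression profiled by microarray against the DMSO control. A549 culture: RPMI-1640 with 10% heat-inactivated FBS, penicillin/streptomycin, 37 °C, 5% CO2.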

In assay [5] the test system is A549. The assay is described as follows: Downregulation of Q8N570 gene expression in human A549 cells at 26 nM after 12 hrs by microarray analysis relative to control. The assay is classed as functional. A digest of the protocol:
as §1

In assay [6] the test system is A549. The experiment in a line: Downregulation of DPYD gene expression in human A549 cells at 34 nM after 12 hrs by microarray analysis relative to control. It is filed as functional. The method in brief: as §2
Assay [7] concerns A549. The assay is described as follows: Downregulation of ZNF291 gene expression in human A549 cells at 34 nM after 12 hrs by microarray analysis relative to control. The assay is classed as functional. The method in brief:
as §1

Assay [8] has as its system A549. The experiment in a line: Downregulation of SMYD3 gene expression in human A549 cells at 34 nM after 12 hrs by microarray analysis relative to control. The assay is classed as functional. A digest of the protocol: as §1
In assay [9] the test system is A549. The experiment in a line: Downregulation of NP_001027.2 gene expression in human A549 cells at 34 nM after 12 hrs by microarray analysis relative to control. It is filed as functional. A digest of the protocol:
as §2

For assay [10], the system named is A549. The assay is described as follows: Upregulation of GLS2 gene expression in human A549 cells at 34 nM after 12 hrs by microarray analysis relative to control. The assay is classed as functional. The method in brief:
as §3

Results on two compounds are retold here after ChEMBL document CHEMBL2169747, “Synthesis and biological properties of highly sequence-specific-alkylating N-methylpyrrole-N-methylimidazole polyamide conjugates” (J Med Chem, 2012).

Structures are written as SMILES. Activity calls are given as the source filed them. The calls are words filed in the database; no cut-off is given here.

As to `CC(=O)Nc1cn(C)c(C(=O)Nc2cc(C(=O)Nc3cc(C(=O)NCCC(=O)Nc4cc(C(=O)NCCCC(=O)Nc5cc(C(=O)NCCC(=O)Nc6cn(C)c(C(=O)Nc7ccc8[nH]c(C(=O)N9CC(CCl)c%10c9cc(O)c9ccccc%109)cc8c7)n6)n(C)c5)n(C)c4)n(C)c3)n(C)c2)n1` (racemic), the “fold change (FC)” value with A549 [1] stood at 0.312; in the assay with A549 [2], 0.317; in the assay with A549 [3], 0.155; with A549 [4] it was 10.1; with A549 [5], 0.283. Further, in the assay on DU-145, the result was Active.
As to `CC(=O)Nc1cn(C)c(C(=O)Nc2cn(C)c(C(=O)Nc3cc(C(=O)NCCC(=O)Nc4cc(C(=O)NCCCC(=O)Nc5cn(C)c(C(=O)NCCC(=O)Nc6cn(C)c(C(=O)Nc7ccc8[nH]c(C(=O)N9CC(CCl)c%10c9cc(O)c9ccccc%109)cc8c7)n6)n5)n(C)c4)n(C)c3)n2)n1` (racemic), the “fold change (FC)” value with A549 [6] was found to be 0.103; in the assay with A549 [7], 0.311; with A549 [8], 0.291; with A549 [9], 0.313; in the assay on A549 [10] it was 6.7.
